Experimental data gathered from unrelated publications.
Compare with care: the assays were run in different laboratories.
Target: High affinity nerve growth factor receptor (NTRK1, Homo sapiens, UniProt P04629)

SMILES	test	conditions	remaining binding [%]
Cn1cc(Cl)c2c(Oc3c(F)cc(Nc4cc(Cl)nc(N)n4)cc3F)ccnc21	cell-free assay, competition with immobilised ligand	0.1 µM	74
O=C(c1ccc(Nc2ncc(Cl)c(-c3ccc(Cl)s3)n2)cc1)N1CCC(N2CCCC2)CC1	binding, competition with immobilised ligand	1 µM	1.3
CN(C)c1nccc(-c2cnc3ncccn23)n1	binding	1 µM	72
O=C(c1ccc(Nc2nccc(-c3cc4ccccc4s3)n2)cc1)N1CCC(N2CCCC2)CC1	binding, competition with immobilised ligand	1 µM	25
Nc1c(C(=O)NCc2ccc(C(=O)NCCCC3CCCCC3)cc2)cnn1-c1ccccc1	cell-free assay, competition with immobilised ligand	0.1 µM	100
c1cnn2ncc(-c3ccnc(N4CCC45COC5)n3)c2c1	binding	1 µM	53
CCN1CCN(Cc2ccc(C(=O)Nc3ccc(C)c(Oc4ccc5c(c4)CC(=O)N5)c3)cc2C(F)(F)F)CC1	binding, competition with immobilised ligand	1 µM	100
COc1cnc(Nc2cccc(S(N)(=O)=O)c2)nc1N1CCN(c2ccccc2)C(=O)C1	binding, competition with immobilised ligand	1 µM	100
CC(C)(C)c1ccc(-c2nc(CBr)nn2-c2cccc(O)c2)cc1	cell-free assay, competition with immobilised ligand	10 µM	71
CN1CCN(c2ccc(Nc3nccc(-c4cccc([N+](=O)[O-])c4)n3)cc2C(F)(F)F)CC1	binding	10 µM	13
CN(c1ccnc(CNc2nc(Nc3ccc4c(c3)CC(=O)N4)ncc2C(F)(F)F)n1)S(C)(=O)=O	cell-free assay, competition with immobilised ligand	1 µM	10
C=CC(=O)N1CCC(C(=O)NCC(=O)N2CCN(c3nc(-c4cnc(N)nc4C(F)F)nc(N4CCOCC4)n3)CC2)CC1	binding, competition with immobilised ligand	1 µM	81
CN(CCCC(F)(F)F)c1nccc(-c2cnn3ncccc23)n1	binding	1 µM	100
Cc1nc(N2CC[C@@H](O)C2)ncc1-c1cc(C(F)(F)F)cc2[nH]ncc12	cell-free assay, competition with immobilised ligand	1 µM	56
CN(C)c1ncc(F)c(-c2cnn3ncccc23)n1	binding	1 µM	97
NS(=O)(=O)c1cc(NC(=O)Cc2ccccc2)ccc1Oc1cccc(Cl)c1	cell-free assay, competition with immobilised ligand	1 µM	73
